Experiments:
[1] = test system: Rattus norvegicus; experiment: Change in circulating lymphocyte count in Wistar rat at 10 mg/kg administered as single dose through oral gavage after 6 hrs relative to control; format: functional
How it was run: (§1)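 Male Wistar rats (RccHan:WIST; n = 6) were given a single oral gavage dose of compound in DMSO plus 7.5% succinylated gelatine (final 5% DMSO). Blood lymphocytes were counted just before dosing and at later timepoints. Percent change was calculated per animal relative to the pre-dose value and compared with a vehicle-treated group, reported as the mean. A ±15% change was treated as baseline, and a reduction of about 60% or more as maximal.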

[2] = test system: Rattus norvegicus; experiment: Change in circulating lymphocyte count in Wistar rat at 3 mg/kg administered as single dose through oral gavage after 24 hrs relative to control; format: functional; how it was run: as §1
[3] = test system: Rattus norvegicus; experiment: Change in circulating lymphocyte count in Wistar rat at 3 mg/kg administered as single dose through oral gavage after 3 hrs relative to control; format: functional; how it was run: as §1
[4] = Total plasma concentration in Wistar rat at 10 mg/kg administered as single dose through oral gavage after 2 hrs by LC-MS/MS analysis; format: ADME, organism-based
How it was run: (§2)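 Male Wistar rats (n = 2 per timepoint) were dosed orally at 10 mg/kg. At 2, 6 and 24 h they were anaesthetised with 5% isoflurane and sacrificed, and blood was taken for plasma. The brain was perfused via the carotid with 10 mL 0.9% NaCl, removed, and homogenised in an equal volume of ice-cold 0.1 M Na-phosphate pH 7.4. Samples were assayed by LC-MS/MS against blank-brain calibration. Brain/plasma ratio was calculated from these values, reported as the mean of 2.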

[5] = target: Sphingosine 1-phosphate receptor 1 (Homo sapiens, UniProt P21453); experiment: Agonist activity at human recombinant S1PR1 expressed in CHO cell membranes assessed as [35S]GTPgammaS binding preincubated for 30 mins followed by [35S]GTPgammaS addition measured after 1 hr by topcount analysis
Sequence of Sphingosine 1-phosphate receptor 1 (P21453 whole entry): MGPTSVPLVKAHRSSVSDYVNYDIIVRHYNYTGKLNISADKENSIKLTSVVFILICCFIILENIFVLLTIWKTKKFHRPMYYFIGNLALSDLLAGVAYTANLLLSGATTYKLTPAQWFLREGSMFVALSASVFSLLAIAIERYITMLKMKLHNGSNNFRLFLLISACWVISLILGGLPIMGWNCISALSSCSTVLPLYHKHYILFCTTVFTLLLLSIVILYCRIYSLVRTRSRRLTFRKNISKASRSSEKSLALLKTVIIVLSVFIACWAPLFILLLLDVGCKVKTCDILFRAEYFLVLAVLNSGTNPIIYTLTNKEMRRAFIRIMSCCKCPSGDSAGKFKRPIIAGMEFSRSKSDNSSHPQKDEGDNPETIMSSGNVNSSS

[6] = test system: Liver microsome; experiment: Unbound fraction corrected apparent intrinsic clearance in Wistar rat liver microsomes at 1 uM after 2.5 to 15 mins by LC-MS/MS analysis in presence of NADPH; format: ADME
How it was run: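 Apparent CLint was measured by microsomal substrate depletion: 1 uM start, 0.5 mg/mL rat liver microsomes, pH 7.4, 37 °C, NADPH-regenerating system, sampling 0–15 min, LC-MS/MS. It was then divided by the unbound microsomal fraction, which was determined by rapid equilibrium dialysis of 1 mg/mL microsomes for 6 h at 37 °C.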

[7] = species on record: Rattus norvegicus; experiment: Intrinsic clearance in rat liver microsomes scaled to body weight; settings: in vitro
[8] = Plasma concentration in Wistar rat at 3 mg/kg administered as single dose through oral gavage after 24 hrs by LC-MS/MS analysis; format: ADME, organism-based
How it was run: (§3)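 Single oral gavage dose to male Wistar rats in DMSO/7.5% succinylated gelatine (final 5% DMSO). Blood was drawn into EDTA at the lymphocyte-count timepoints. Plasma was prepared at 3000 g for 10 min at 4 °C and analysed by LC-MS/MS after protein precipitation.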

[9] = Total plasma concentration in Wistar rat at 10 mg/kg administered as single dose through oral gavage after 6 hrs by LC-MS/MS analysis; format: ADME, organism-based; how it was run: as §2
[10] = Total brain concentration in Wistar rat at 10 mg/kg administered as single dose through oral gavage after 24 hrs by LC-MS/MS analysis; format: ADME, organism-based; settings: read-out: Drug uptake; how it was run: as §2
[11] = Plasma concentration in Wistar rat at 10 mg/kg administered as single dose through oral gavage after 24 hrs by LC-MS/MS analysis; format: ADME, organism-based; how it was run: as §3
[12] = test system: Rattus norvegicus; experiment: Change in circulating lymphocyte count in Wistar rat at 1 mg/kg administered as single dose through oral gavage after 24 hrs relative to control; format: functional; how it was run: as §1
[13] = Plasma concentration in Wistar rat at 1 mg/kg administered as single dose through oral gavage after 24 hrs by LC-MS/MS analysis; format: ADME, organism-based; how it was run: as §3
[14] = target: T1, Sphingosine 1-phosphate receptor 4 (Homo sapiens, UniProt O95977); experiment: Agonist activity at S1PR4 (unknown origin)
T1 sequence (O95977 whole entry): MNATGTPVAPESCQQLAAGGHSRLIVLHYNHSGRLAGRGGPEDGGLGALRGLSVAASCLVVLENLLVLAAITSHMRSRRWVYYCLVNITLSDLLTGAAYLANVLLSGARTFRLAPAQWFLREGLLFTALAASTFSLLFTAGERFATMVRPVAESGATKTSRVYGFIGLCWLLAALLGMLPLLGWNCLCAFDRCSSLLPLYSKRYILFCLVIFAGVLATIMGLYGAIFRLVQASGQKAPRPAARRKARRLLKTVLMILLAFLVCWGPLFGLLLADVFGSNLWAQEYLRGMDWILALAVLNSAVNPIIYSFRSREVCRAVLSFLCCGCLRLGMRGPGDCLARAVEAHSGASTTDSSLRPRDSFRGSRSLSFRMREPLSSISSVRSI

[15] = Fraction unbound in Wistar rat liver microsomes incubated for 6 hrs by LC-MS/MS based equilibrium dialysis method; format: ADME
How it was run: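 Rapid equilibrium dialysis was run on a shaker for 6 h at 37 °C. The donor side held rat plasma (pH 7.2–7.6) or 1 mg/mL rat liver microsomes in phosphate buffer pH 7.4. The receiver side held phosphate buffer pH 7.4. Both sides were measured by LC-MS/MS to give free fraction and recovery.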

[16] = Ratio of total drug level in brain to plasma in Wistar rat at 10 mg/kg administered as single dose through oral gavage after 6 hrs; format: ADME, organism-based; settings: read-out: BPR; how it was run: as §2
[17] = Plasma concentration in Wistar rat at 3 mg/kg administered as single dose through oral gavage after 6 hrs by LC-MS/MS analysis; format: ADME, organism-based; how it was run: as §3
[18] = test system: Rattus norvegicus; experiment: Change in circulating lymphocyte count in Wistar rat at 3 mg/kg administered as single dose through oral gavage after 6 hrs relative to control; format: functional; how it was run: as §1
[19] = target: Sphingosine 1-phosphate receptor 5 (Homo sapiens, UniProt Q9H228); experiment: Agonist activity at S1PR5 (unknown origin)
Sequence of Sphingosine 1-phosphate receptor 5 (Q9H228 whole entry): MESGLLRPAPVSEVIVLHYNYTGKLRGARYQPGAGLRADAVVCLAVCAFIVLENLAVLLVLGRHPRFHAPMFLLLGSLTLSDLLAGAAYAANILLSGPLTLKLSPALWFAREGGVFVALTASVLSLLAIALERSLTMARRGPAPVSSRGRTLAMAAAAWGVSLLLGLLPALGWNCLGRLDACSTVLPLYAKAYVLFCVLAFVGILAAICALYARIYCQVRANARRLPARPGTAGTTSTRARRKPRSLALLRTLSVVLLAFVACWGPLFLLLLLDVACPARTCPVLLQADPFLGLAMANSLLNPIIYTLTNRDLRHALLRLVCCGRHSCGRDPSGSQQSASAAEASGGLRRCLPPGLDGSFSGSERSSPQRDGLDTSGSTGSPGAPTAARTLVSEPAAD

[20] = Plasma concentration in Wistar rat at 10 mg/kg administered as single dose through oral gavage after 96 hrs by LC-MS/MS analysis; format: ADME, organism-based; how it was run: as §3
[21] = test system: Rattus norvegicus; experiment: Change in circulating lymphocyte count in Wistar rat at 10 mg/kg administered as single dose through oral gavage after 24 hrs relative to control; format: functional; how it was run: as §1
[22] = Ratio of total drug level in brain to plasma in Wistar rat at 10 mg/kg administered as single dose through oral gavage after 2 hrs; format: ADME, organism-based; settings: read-out: BPR; how it was run: as §2

concentration at 2 h [4]: 783 ng/mL
EC50 [5]: 0.5 nM
CL free [6]: 14000 µL/min/mg
concentration at 24 h [8]: 25 ng/mL
concentration at 6 h [9]: 622 ng/mL
concentration at 24 h [10]: 776 ng/g
concentration at 24 h [11]: 92 ng/mL
concentration at 24 h [13]: 5.2 ng/mL
EC50 [14]: > 1000 nM
fraction unbound at 6 h [15]: 0.002
Kp at 6 h [16]: 1.69
concentration at 6 h [17]: 170 ng/mL
EC50 [19]: 753 nM
concentration at 96 h [20]: 0.5 ng/mL
Kp at 2 h [22]: 0.64
Structure (SMILES): CCc1cc(-c2noc(-c3cc(C)c(CN(C)CC(C)C)s3)n2)cc(C)c1OC[C@@H](O)CNC(=O)CO
Activity [1]: -77%
Activity [2]: -25%
Activity [3]: -59%
CL [7]: 1512 L/h/kg
Activity [12]: 4%
Activity [18]: -70%
Activity [21]: -70%

Source: ChEMBL document CHEMBL3797028, “Novel S1P1 receptor agonists - Part 4: Alkylaminomethyl substituted aryl head groups” (Eur J Med Chem, 2016)
